Experimental data from article PMC8237268 (Journal of Medicinal Chemistry, 2021).

Experiments:
Assay type in all cases: binding
[1] = molecular target: p65_45/14-3-3σΔC complex (Homo sapiens, UniProt P31947+Q04206, E49R); assay: X-ray crystal soaking of fragments into p65_45/14-3-3σΔC crystals; details: soak 10 mM compound, 7 days; imine bond to Lys122 of 14-3-3
Outline: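 His-tag-free 14-3-3σΔC (12 mg/mL) was complexed overnight 1:2 with N-acetyl, C-amide p65 pSer45 peptide in 20 mM HEPES pH 7.5, 2 mM MgCl2, 2 mM β-mercaptoethanol. Crystals grew in hanging drops (95 mM HEPES pH 7.5, 27–28% PEG400, 190 mM CaCl2, 5% glycerol). Test compound from DMSO stock was added to final 10 mM (≤1% DMSO) for 7 days. Crystals were flash-frozen; binding was judged from 2Fo-Fc density.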

[2] = molecular target: T1, p65_45/14-3-3γ (Homo sapiens, UniProt P61981+Q04206); assay: Fluorescence anisotropy; details: 50 μM 14-3-3γ, 100 nM p65_45
[3] = molecular target: T1, p65_45/14-3-3γ; assay: Fluorescence anisotropy; details: fold-change of apparent KD in comparison to a DMSO control, 1 mM fragment
[4] = molecular target: T2, TAZ-peptide/14-3-3γ (Homo sapiens, UniProt P61981); assay: FA compound titration, selectivity: TAZ-peptide and 14-3-3γ; details: 0.1 μM 14-3-3γ, 10 nM peptide
T2 sequence (P61981 1-247): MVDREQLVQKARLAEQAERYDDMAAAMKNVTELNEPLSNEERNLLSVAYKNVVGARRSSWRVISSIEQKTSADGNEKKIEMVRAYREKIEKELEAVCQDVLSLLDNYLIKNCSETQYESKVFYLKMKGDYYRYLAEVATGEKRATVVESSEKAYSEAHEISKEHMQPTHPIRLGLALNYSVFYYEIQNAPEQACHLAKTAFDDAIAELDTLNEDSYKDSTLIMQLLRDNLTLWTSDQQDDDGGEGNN

[5] = molecular target: T3, ERα-peptide/14-3-3γ (Homo sapiens, UniProt P61981); assay: FA compound titration, selectivity: ERα-peptide and 14-3-3γ; details: 0.1 μM 14-3-3γ, 10 nM peptide
T3 sequence (P61981 1-247): T2 sequence (P61981 1-247)

[6] = molecular target: T4, p53-peptide/14-3-3γ (Homo sapiens, UniProt P61981); assay: FA compound titration, selectivity: p53-peptide and 14-3-3γ; details: 0.3 μM 14-3-3γ, 10 nM peptide
T4 sequence (P61981 1-247): T2 sequence (P61981 1-247)

Chain of p65_45/14-3-3σΔC complex (P31947 1-231, other chains not shown): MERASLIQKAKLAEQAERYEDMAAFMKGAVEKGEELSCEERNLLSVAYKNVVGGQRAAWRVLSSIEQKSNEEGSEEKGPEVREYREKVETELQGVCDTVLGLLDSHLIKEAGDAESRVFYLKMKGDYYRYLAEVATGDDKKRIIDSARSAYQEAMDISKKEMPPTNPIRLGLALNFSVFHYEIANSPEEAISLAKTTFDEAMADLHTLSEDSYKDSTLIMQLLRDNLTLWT

Compound	binding of the fragment in X-ray crystal soaking experiments [1]	ternary complex formation in FA compound titration (in words) [2]	also measured
COC1CCCN(c2cc(C=O)ccc2[N+](=O)[O-])C1 (stereo not shown) [13e]	significant electron density coverage	did not elicit significant ternary complex formation	–
O=Cc1ccc(-n2ccnc2Br)nc1 [16d]	detected in the electron density map	induced an increase in anisotropy	–
O=Cc1ccc(S(=O)(=O)N2CCC(N3CCCC3)CC2)cc1 [23m]	–	–	SF (stabilization factor) [3]: 4.5 fold
O=Cc1ccc(S(=O)(=O)N2CCNc3ccccc32)cc1 [24j]	–	–	ternary complex formation with TAZ [4]: no ternary complex formation was detected; ternary complex formation with ERα [5]: no ternary complex formation was detected; ternary complex formation with p53 [6]: no ternary complex formation was detected

Further lines, with some results ahead:

binding of the fragment in X-ray crystal soaking experiments [1]	Compound	ternary complex formation in FA compound titration (in words) [2]	also measured
bound to Lys122	O=Cc1ccc([N+](=O)[O-])c(OC(=O)C2CCC2)c1 [10a]	–	–
significant electron density coverage	O=Cc1ccc([N+](=O)[O-])c(N2CCC(O)CC2)c1 [13f]	did not elicit significant ternary complex formation	–
significant electron density coverage	O=Cc1ccc([N+](=O)[O-])c(N2CCCC(O)C2)c1 (stereo not shown) [13l]	did not elicit significant ternary complex formation	–
